# Source: ChEMBL document CHEMBL1126083, “Novel functional M1 selective muscarinic agonists. Synthesis and structure-activity relationships of 3-(1,2,5-thiadiazolyl)-1,2,5,6-tetrahydro-1-methylpyridines ” (J Med Chem, 1992)
# What was measured:
# Cavia porcellus [1] = species: Cavia porcellus; assay: In vitro inhibition of force of contraction in guinea pig atria.; assay type: functional
# [2] = molecular target: T1, Muscarinic acetylcholine receptor M1 (Rattus norvegicus, UniProt P08482); assay: In vitro binding affinity against muscarinic acetylcholine receptor M1 from rat hippocampus, using [3H]pirenzepine (Pz) as radioligand; assay type: tissue-based
# T1 sequence (P08482 whole entry): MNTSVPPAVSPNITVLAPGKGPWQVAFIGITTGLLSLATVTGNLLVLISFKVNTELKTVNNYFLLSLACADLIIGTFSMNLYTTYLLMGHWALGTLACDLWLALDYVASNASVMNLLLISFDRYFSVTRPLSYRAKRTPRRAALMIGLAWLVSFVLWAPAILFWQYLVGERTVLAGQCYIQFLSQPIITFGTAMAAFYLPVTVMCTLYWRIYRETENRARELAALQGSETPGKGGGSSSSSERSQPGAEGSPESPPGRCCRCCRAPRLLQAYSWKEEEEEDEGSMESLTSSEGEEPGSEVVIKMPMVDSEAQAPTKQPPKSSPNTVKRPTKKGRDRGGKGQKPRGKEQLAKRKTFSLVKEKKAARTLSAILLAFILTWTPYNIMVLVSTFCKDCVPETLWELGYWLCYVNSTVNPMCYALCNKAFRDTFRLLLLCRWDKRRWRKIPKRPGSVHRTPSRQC
# Oryctolagus cuniculus [3] = species: Oryctolagus cuniculus; assay: In vitro inhibition of twitch height in electrically stimulated rabbit vas deferens; assay type: functional
# How it was run: (§1)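 Vasa deferentia taken from rabbits under pentobarbital (60 mg/kg i.v.), held at 0.75 g tension and equilibrated ≥30 min. Field-stimulated at 0.5 ms, 40 V, 0.05 Hz. Cumulative concentration–effect curves run on prostatic and epididymal tissues, 3–5 preparations per concentration.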
# [4] = molecular target: T1, Muscarinic acetylcholine receptor M1; assay: In vitro binding affinity against muscarinic acetylcholine receptor M1 from rat cerebral cortex, using [3H]oxotremorine-M (Oxo-M) as radioligand
# Cavia porcellus [5] = species: Cavia porcellus; assay: In vitro inhibition of maximum force of contraction in guinea pig atria.; assay type: functional
# Oryctolagus cuniculus [6] = species: Oryctolagus cuniculus; assay: In vitro inhibition of maximum twitch height in electrically stimulated rabbit vas deferens.; assay type: functional; how it was run: as §1
# [7] = molecular target: T1, Muscarinic acetylcholine receptor M1; assay: In vitro binding affinity against Muscarinic acetylcholine receptor M1 from rat hippocampus, using [3H]pirenzepine (Pz) as radioligand.; assay type: tissue-based
# [8] = molecular target: T1, Muscarinic acetylcholine receptor M1; assay: In vitro binding affinity against Muscarinic acetylcholine receptor M1 from rat hippocampus, using [3H]oxotremorine-M (Oxo-M) as radioligand.; assay type: tissue-based; conditions: in the assay text read “cerebral cortex” for “hippocampus”
# How it was run: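 Rat cortex (fresh, male Wistar) homogenized in 20 mM Hepes pH 7.4, spun 15 min at 4000g, and washed three times. Homogenate incubated with [3H]Oxo-M (1.0 nM final) for 30 min at 25 °C. […] Filtered and counted by scintillation. IC50 from at least four concentrations in triplicate, fitted by the Hill equation.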
IC50 [2] [nM],IC50 (Oryctolagus cuniculus [3]) [nM],IC50 [4] [nM],IC50 [7] [nM],IC50 [8] [nM],SMILES,IC30 (Cavia porcellus [1]) [nM],Inhibition (Cavia porcellus [5]) [%],Inhibition (Oryctolagus cuniculus [6]) [%]
6.9,7,7,,,CCCCC(C)Oc1nsnc1C1=CCCN(C)C1.O=C(O)/C=C/C(=O)O (centres undefined),> 25000,15,79
1.3,0.003,1.7,,,CCCCSc1nsnc1C1=CCCN(C)C1.O=C(O)C(=O)O,100,45,83
,,,,,CN1CCC=C(c2nsnc2Cl)C1,29400,67,
,,,,,CCCCCCCc1nsnc1C1=CCCN(C)C1.O=C(O)C(=O)O,5400,78,
105,3000,60,,,CCCCCCNc1nsnc1C1=CCCN(C)C1,13000,84,65
,,,,,CCCCCSc1nsnc1C1=CCCN(C)C1.O=C(O)C(=O)O,5400,33,
43,3,2.3,,,CSc1nsnc1C1=CCCN(C)C1.O=C(O)C(=O)O,300,100,70
8.4,47,10,,,CCC(C)CCOc1nsnc1C1=CCCN(C)C1.O=C(O)/C=C/C(=O)O (centres undefined),> 75000,0,65
4,,0.9,,,CCCSc1nsnc1C1=CCCN(C)C1.O=C(O)C(=O)O,50,100,42
18,,1.6,,,CCCOc1nsnc1C1=CCCN(C)C1.O=C(O)C(=O)O,90,100,25
,0.001,,5,6.5,CCCCCCSc1nsnc1C1=CCCN(C)C1.O=C(O)C(=O)O,9700,56,92
,,,,,CCCCOc1nsnc1C1=CCCN(C)C1.O=C(O)C(=O)O,200,71,
48,,5.7,,,CCOc1nsnc1C1=CCCN(C)C1.O=C(O)C(=O)O,> 75000,0,43
40,,30,,,CCCCCCCCOc1nsnc1C1=CCCN(C)C1.O=C(O)C(=O)O,> 75000,0,0
9,,13,,,CCCC(C)COc1nsnc1C1=CCCN(C)C1.O=C(O)/C=C/C(=O)O (centres undefined),> 75000,0,32
148,364,22,,,COc1nsnc1C1=CCCN(C)C1.O=C(O)C(=O)O,1100,50,47
,,,,,CCCCCCOc1nsnc1C1=CCCN(C)C1.O=C(O)C(=O)O,> 27000,20,

IC50 [2] [nM],IC50 (Oryctolagus cuniculus [3]) [nM],IC50 [4] [nM],IC50 [7] [nM],IC50 [8] [nM],SMILES,IC30 (Cavia porcellus [1]) [nM],Inhibition (Cavia porcellus [5]) [%],Inhibition (Oryctolagus cuniculus [6]) [%]
12,108,3,,,CCCCCCCSc1nsnc1C1=CCCN(C)C1.O=C(O)C(=O)O,7500,40,63
,,,56,428,CCCCCCCCc1nsnc1C1=CCCN(C)C1.O=C(O)C(=O)O,> 75000,14,26
,,,84,80,CCCc1nsnc1C1=CCCN(C)C1.O=C(O)C(=O)O,> 75000,7,13
,,,49,140,CCCCCCCCSc1nsnc1C1=CCCN(C)C1.O=C(O)C(=O)O,> 72000,5,42
,,,170,146,CCCCCc1nsnc1C1=CCCN(C)C1.O=C(O)C(=O)O,,12,40
145,26,2,,,CN1CCC=C(c2cnsn2)C1,10,100,59
18,22,1.9,,,CCSc1nsnc1C1=CCCN(C)C1.O=C(O)C(=O)O,70,100,71
277,10000,84,,,CCCCCCOc1nonc1C1=CCCN(C)C1,> 70000,0,47
,,,,,CCCCCOc1nsnc1C1=CCCN(C)C1.O=C(O)C(=O)O,2800,43,
62,43,29,,,CCCCCCS(=O)(=O)c1nsnc1C1=CCCN(C)C1,5500,76,73
345,,24,,,CCCCOc1nonc1C1=CCCN(C)C1,> 70000,0,12
9.7,0.006,8,,,CC(C)CCCOc1nsnc1C1=CCCN(C)C1.O=C(O)/C=C\C(=O)O,7300,73,86
,,,,,CCCCCCCOc1nsnc1C1=CCCN(C)C1.O=C(O)C(=O)O,3900,100,
860,48,109,,,CCCCCC[S+]([O-])c1nsnc1C1=CCCN(C)C1 (centres undefined),25000,45,80
,,,,,COC(=O)C1=CCCN(C)C1 [ARECOLINE],600,100,
,460,,,,C[N+](C)(C)CCOC(N)=O.[Cl-] [CARBACHOL],500,100,77

SMILES,IC50 [2] [nM],IC50 (Oryctolagus cuniculus [3]) [nM],IC50 [4] [nM],IC50 [7] [nM],IC50 [8] [nM],IC30 (Cavia porcellus [1]) [nM],Inhibition (Cavia porcellus [5]) [%],Inhibition (Oryctolagus cuniculus [6]) [%]
C[N+](C)(C)CC#CCOC(=O)Nc1cccc(Cl)c1.[Cl-],955,659,355,,,> 100000,0,91
